# Activity calls are given as the source filed them. The calls are words filed in the database; no cut-off is given here. *1 amine or outer side, *2 acyl side, *3 side chain or, on linkers, in order; H or OH if unused. Where a SMILES comes first, the peptide text is derived from it. [ ]: non-standard residue; d: D form. The star is where a group is joined. ξ: configuration not given here. X1 = CCC(=O)C[C@H](O)C[C@@H](C)C[C@H](N[*:1])C(=O)[*:2]; X3 = CCC(=O)CC(O)CC(C)C[C@H](N[*:1])C(=O)[*:2]; Hexenoyl(2E,4S-Me) = CC[C@H](C)/C=C/C(=O)*; Leu(3R-OH) = CC(C)[C@@H](O)[C@H](N)C(=O)O; NH((S)CH(Me)CH2NMe2) = C[C@@H](CN(C)C)N*; Pro(4S-Me) = C[C@@H]1CN[C@H](C(=O)O)C1; X2 = CCC(C)/C=C/C(=O)*; Aib = CC(C)(N)C(=O)O; βAla = NCCC(=O)O; ξA = CC(N)C(=O)O
# Legend:
# PSN1 [1] = assay: Cytotoxicity against human PSN1 cells assessed as reduction in cell viability measured after 24 hrs in presence of glucose by MTT assay; format: cell-based; conditions: psn1, 24 h
# Outline: (§1)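 Cells grown at 37 °C, 5% CO2 in DMEM with 10% FBS. 2.5 × 10⁴ cells/well were seeded in DMEM for 24 h, then PBS-washed and switched to fresh DMEM (+glucose) or glucose-deprived medium. Compound exposure was 24 h. MTT at 0.5 mg/mL was added for 4 h at 37 °C, then 20% SDS for 12 h at 37 °C. Absorbance read at 570 nm.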
# BXPC-3 [2] = assay: Cytotoxicity against human BxPC3 cells assessed as reduction in cell viability measured after 24 hrs under glucose-deprived condition by MTT assay; format: functional, cell-based; outline: as §1
# [3] = Cytotoxicity against human PK8 cells assessed as reduction in cell viability measured after 24 hrs in presence of glucose by MTT assay; format: cell-based; outline: as §1
# BXPC-3 [4] = assay: Cytotoxicity against human BxPC3 cells assessed as reduction in cell viability measured after 24 hrs in presence of glucose by MTT assay; format: cell-based; conditions: bxpc-3, 24 h; outline: as §1
# PSN1 [5] = assay: Cytotoxicity against human PSN1 cells assessed as reduction in cell viability measured after 24 hrs under glucose-deprived condition by MTT assay; format: functional, cell-based; outline: as §1
# Homo sapiens [6] = organism: Homo sapiens; assay: Cytotoxicity against human PK8 cells assessed as reduction in cell viability measured after 24 hrs under glucose-deprived condition by MTT assay; format: functional, cell-based; outline: as §1
# PANC-1 [7] = assay: Cytotoxicity against human PANC1 cells assessed as reduction in cell viability measured after 24 hrs under glucose-deprived condition by MTT assay; format: functional, cell-based; outline: as §1
# Homo sapiens [8] = organism: Homo sapiens; assay: Inhibition of mitochondrial ATPase in human PANC1 cells assessed as decrease in oxygen consumption rate in presence of glucose by seahorse XFe96 analyser based assay; format: cell-based
# Outline: (§2)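 Mito stress test on PANC-1 cells: 2 × 10⁴ cells were plated in DMEM overnight. Cells were moved to XF base medium with 1 mM pyruvate and 2 mM GlutaMax, containing 1 g/L glucose (or lacking it for glucose-free runs), then held 30 min at 37 °C without CO2. Injections in order: compound, 1 μM oligomycin, 1 μM FCCP, 0.5 μM rotenone plus 0.5 μM antimycin. OCR and ECAR were taken as mean rates per cycle of 2 min mixing and 3 min acquisition, over 20 or 21 cycles.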
# Homo sapiens [9] = organism: Homo sapiens; assay: Inhibition of mitochondrial ATPase in human PANC1 cells assessed as increase in extracellular acidification rate in presence of glucose by seahorse XFe96 analyser based assay; format: cell-based; outline: as §2
# PANC-1 [10] = assay: Cytotoxicity against human PANC1 cells assessed as reduction in cell viability measured after 24 hrs in presence of glucose by MTT assay; format: cell-based; conditions: panc-1, 24 h; outline: as §1
# Homo sapiens [11] = organism: Homo sapiens; assay: Inhibition of mitochondrial ATPase in human PANC1 cells assessed as decrease in oxygen consumption rate at 0.6 ug/ml in presence of glucose by seahorse XFe96 analyser based assay; format: cell-based; outline: as §2
# Homo sapiens [12] = organism: Homo sapiens; assay: Inhibition of mitochondrial ATPase in human PANC1 cells assessed as increase in extracellular acidification rate at 0.6 ug/ml in absence of glucose by seahorse XFe96 analyser based assay; format: cell-based; outline: as §2
# Homo sapiens [13] = organism: Homo sapiens; assay: Inhibition of mitochondrial ATPase in human PANC1 cells assessed as increase in extracellular acidification rate at 0.6 ug/ml in presence of glucose by seahorse XFe96 analyser based assay; format: cell-based; outline: as §2
# Homo sapiens [14] = organism: Homo sapiens; assay: Inhibition of mitochondrial ATPase in human PANC1 cells assessed as decrease in oxygen consumption rate at 0.6 ug/ml in absence of glucose by seahorse XFe96 analyser based assay; format: cell-based; outline: as §2
SMILES,Activity (PSN1 [1]),Activity (BXPC-3 [2]),Activity [3],Activity (BXPC-3 [4]),Activity (PSN1 [5]),Activity (Homo sapiens [6]),Activity (PANC-1 [7]),inhibition (Homo sapiens [8]),inhibition (Homo sapiens [9]),Activity (PANC-1 [10]),inhibition (Homo sapiens [11]),inhibition (Homo sapiens [12]),inhibition (Homo sapiens [13]),inhibition (Homo sapiens [14])
CCC(=O)CC(O)CC(C)C[C@H](NC(=O)[C@@H]1C[C@H](C)CN1C(=O)/C=C/C(C)CC)C(=O)N[C@H](C(=O)NC(C)(C)C(=O)N[C@@H](CC(C)C)C(=O)N[C@@H](CC(C)C)C(=O)NC(C)(C)C(=O)NC(C)(C)C(=O)NCCC(=O)NC(C)C(=O)O)[C@H](O)C(C)C (stereo partly drawn) (X2-[Pro(4S-Me)][X3][Leu(3R-OH)][Aib]LL[Aib][Aib][βAla][ξA]-OH),Non-Toxic,inactive,Non-Toxic,Non-Toxic,inactive,inactive,inactive,inactive,inactive,Non-Toxic,–,–,–,–
"CCC(=O)C[C@H](O)C[C@@H](C)C[C@H](NC(=O)[C@@H]1C[C@H](C)CN1C(=O)/C=C/[C@@H](C)CC)C(=O)N[C@H](C(=O)NC(C)(C)C(=O)N[C@@H](CC(C)C)C(=O)N[C@@H](CC(C)C)C(=O)NC(C)(C)C(=O)NC(C)(C)C(=O)NCCC(=O)N[C@@H](C)CN(C)C)[C@H](O)C(C)C ({Hexenoyl(2E,4S-Me)}-[Pro(4S-Me)][X1][Leu(3R-OH)][Aib]LL[Aib][Aib][βAla]-{NH((S)CH(Me)CH2NMe2)})",Non-Toxic,Active,Non-Toxic,Non-Toxic,Active,Active,Active,Active,Active,–,Active,inactive,Active,Active

# — ChEMBL document CHEMBL4316650, “Leucinostatin Y: A Peptaibiotic Produced by the Entomoparasitic Fungus Purpureocillium lilacinum 40-H-28” (J Nat Prod, 2019)
